According to PMC3262452 (Virology, 2011):
Where two headings read alike, the source gives them in different places. Marks after values point to notes of the source that are not given here.

Columns and labels:
[1] = test system: WT HIV; test: microbe, parasite or virus in culture; type: cell-based, HIV-1
[2] = test system: AZT-R HIV; test: microbe, parasite or virus in culture; type: cell-based, HIV-1
[3] = biological target: wt HIV-1 RT RNase H (Human immunodeficiency virus type 1 group M subtype B, UniProt P04585); test: In vitro RT-RNase H activity; type: biochemical; conditions: read-out: IC50 RT-RNase H, recombinant HIV-1 RT
[4] = biological target: HIV-1 RT DNA polymerase (Human immunodeficiency virus type 1 group M subtype B, UniProt P04585); test: In vitro RT RNA-dependent DNA polymerase activity; type: biochemical; conditions: read-out: IC50 RT-DNA polymerase, recombinant HIV-1 RT
[5] = test system: HOS cells; test: XTT cell viability assay; type: cell-based, human; conditions: read-out: CC50 XTT
Method in brief: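 HOS cells were grown in DMEM with 3.5% fetal bovine serum, 3.5% newborn calf serum and penicillin/streptomycin, then exposed to test compounds. Viability was measured with a commercial XTT kit, in which mitochondrial enzymes reduce the tetrazolium to an orange product read by absorbance. CC50 is the concentration killing half the HOS cells. Runs were done once or twice.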

[6] = test system: HOS cells; test: ATP based luciferase assay; type: cell-based, human; conditions: for CC50: read-out: CC50 ATP-lite, HOS cells
[7] = read-out: IC50 WT HIV, RNHI alone, HOS cells, luciferase based assay
[8] = read-out: IC50 AZT-R HIV, RNHI alone, HOS cells, luciferase based assay
[9] = Human immunodeficiency virus 1, HOS, read-out: AZT IC50
[10] = Human immunodeficiency virus 1, HOS, read-out: AZT IC50 + NaN3
[11] = Human immunodeficiency virus 1, HOS, read-out: 3TC IC50

| SMILES | effect of RNHI on the AZT IC50 (fold increase) [1] | IC50 [1, 7] | effect of RNHI on the AZT IC50 (fold increase) [2] | IC50 [2, 8] | IC50 [3] | IC50 [4] | CC50 [5] | CC50 [6] | further results |
| --- | --- | --- | --- | --- | --- | --- | --- | --- | --- |
| O=C(CSc1ncccc1C(=O)O)c1ccc(O)c(O)c1 [F3253-0041] | little to no effect | 70 µM | decreased the AZT IC50 | 59 µM | 2.9 ± 1.1 µM | > 100 µM | 370 µM | 160 µM | % ATP relative to untreated HOS ([6]; 70 μM, one or two assays): 92^a % |
| Cc1ccnc2c1NC(=O)c1cccnc1N2C1CC1 [NVP, nevirapine, reference compound] | – | – | – | – | – | – | – | – | reduction of infectivity of the virus stock ([1]; 40 nM NVP, HOS cells): ~ 60%; IC50 ([2]; Human immunodeficiency virus 1, HOS, read-out: IC50 of NVP for blocking replication): 0.027 ± 0.001 µM |
| O=C1S/C(=C\c2ccc(O)c(O)c2)C(=O)N1c1ccc(O)cc1 [F0444-0019] | ~ 5 fold | 24 µM | ~ 5 fold | 28 µM | 5 ± 1.8 µM | 18.5 ± 5.9 µM | 24 ± 3 µM | 14 ± 6 µM | effect of RNHI on the 3TC IC50 (fold increase) [1]: ~ 3 fold; effect of RNHI on the 3TC IC50 [2]: insignificant; % ATP relative to untreated HOS ([6]; 20 μM): 36 ± 10% |
| Cc1cn([C@H]2C[C@H](N=[N+]=[N-])[C@@H](CO)O2)c(=O)[nH]c1=O [AZT, zidovudine, reference compound] | – | – | – | – | – | – | – | – | IC50 [1, 9]: 0.004 ± 0.003 µM; IC50 [1, 10]: 0.004 ± 0.002 µM; Fold decrease of AZT IC50 by NVP ([1]; WT HIV, 40 nM NVP, not statistically significant): 1 fold; Fold decrease of AZT IC50 by NaN3 ([1]; WT HIV, 0.5 mM NaN3, not statistically significant): 0 fold; Fold decrease of AZT IC50 by NVP ([2]; AZT-R HIV, 40 nM NVP, not statistically significant): 2 fold; Fold decrease of AZT IC50 by NaN3 ([2]; AZT-R HIV, 0.5 mM NaN3, not statistically significant): 1.4 fold; IC50 [2, 9]: 0.041 ± 0.038 µM; IC50 [2, 10]: 0.056 ± 0.037 µM |
| Nc1ccn([C@H]2CS[C@@H](CO)O2)c(=O)n1 [3TC, 2', 3'-dideoxy-3'-thiacytidine, reference compound] | – | – | – | – | – | – | – | – | Fold decrease of 3TC IC50 by NVP [1]: 2 fold; IC50 [1, 11]: 8 ± 3 µM; Fold decrease of 3TC IC50 by NVP [2]: ~2 fold; IC50 [2, 11]: 24 ± 14 µM |
| [N-]=[N+]=[N-].[Na+] [NaN3, sodium azide, reference compound] | – | – | – | – | – | – | – | – | effect of NaN3 on the IC50 for AZT [1]: no significant effect; effect of NaN3 on the IC50 for AZT [2]: no significant effect; % ATP relative to untreated HOS ([6]; 0.5 mM): 31 ± 8%; reduction of the level of ATP in HOS cells ([6]; 0.5 mM NaN3): ~ 70% |
| O=C1NC(=Nc2ccccc2O)S/C1=C/c1ccc(O)c(O)c1 [F0888-0058] | no significant effect | 34 µM | 2 fold | 30 µM | 5 ± 2.6 µM | 29.6 ± 1.4 µM | 16 ± 5 µM | 14 ± 3 µM | effect of RNHI on the 3TC IC50 (fold increase) [1]: ~ 1.7 fold; effect of RNHI on the 3TC IC50 [2]: did not see a significant effect; % ATP relative to untreated HOS ([6]; 20 μM): 41 ± 4% |
| O=C(O)CC1CC(=O)Oc2c1ccc(O)c2O (stereo not shown) [F3284-8495] | little to no effect | 58 µM | decreased the AZT IC50 | 54 µM | 3.3 ± 0.7 µM | > 100 µM | 120 µM | 67 µM | % ATP relative to untreated HOS ([6]; 70 μM, one or two assays): 87^a % |
| Cc1c[nH]c2c1C(c1ccc(O)c(O)c1)C(C#N)=C(N)O2 (stereo not shown) [F0915-1507] | no significant effect | 50 µM | no significant effect | 49 µM | 5.8 ± 2.2 µM | > 100 µM | 52 µM | 44 ± 14 µM | % ATP relative to untreated HOS ([6]; 50 μM, one or two assays): 46^a % |
